Measured values published in PMC6374747 (Biochemistry, 2018).
One block for each substance: values may come before it. Ends that are not written are not given here.

How the values were obtained:
[1] = Seeded nucleation ThT aggregation assay; type: physicochemical; conditions: 40 μM peptide, 200 μL, pH 5.0; seeds of 5 or 7, 3–300 ng
How it was run: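 Seeds were prepared by centrifuging aggregated peptide (20000g, 30 min) and homogenising the pellet in 20 mM NaOAc to an estimated 0.1 mg/mL. ThT fluorescence was followed at 37 °C (ex 444 nm, em 485 nm) in kinetic mode.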

[2] = ThT fluorescence aggregation assay; type: physicochemical; conditions: for Concentration at which amyloid-like aggregation was observed (ThT): pH 5.0, 20 mM NaOAc, 1–200 μM tested
How it was run: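 Peptide (199 μL; 200–1 μM at pH 5.0 in 20 mM NaOAc, or 200 μM in buffers of pH 3.0–7.0) was mixed with 1 μL ThT. Fluorescence was read at 37 °C (ex 444 nm, em 485 nm, 10 nm bandwidth) every 10 min for at least 15 h with gentle agitation. Signal was normalised to buffer plus ThT. Runs were done at least three times, each in triplicate; end point at 15 h.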

[3] = test system: marmoset EBV-BLCs and co-culture with lymphocytes; experiment: FACS-based immunotoxicity assay; type: cell-based, Callithrix jacchus; conditions: CellTrace-stained EBV-BLCs, 24 h, 30, 10, 3, 1 μg/mL tested
How it was run: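 EBV-BLCs were prestained with CellTrace for 20 min at RT and plated at 1 × 10^3 cells/well. Peptide (30, 10, 3, 1 μg/mL; medium as negative control) was added for 1 h at 37 °C, 5% CO2, in medium with 10% FCS. Freshly thawed axillary lymph node mononuclear cells from an EAE marmoset were then added at 1 × 10^5 cells/well for 24 h. Cells were stained with a live/dead marker and AnnexinV-APC, then fixed in 1% PFA/AnnexinV binding buffer. CellTrace+ and CellTrace– gates were each gated for AnnexinV and live/dead. Non-co-cultured lymphocytes served as control.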

Human EBV-infected BLCs = experiment: Immunofluorescence microscopy of bioorthogonal peptides; type: cell-based; conditions: for Intracellular aggregation in EBV-infected BLCs (within LC3 positive vesicles): 6.2 and 25 μM (also 3.1, 12.5 μM), 48 h, serum-free, CuAAC Alexa647-azide; for Aggregates in the absence of cells (CuAAC with Alexa647-azide): serum-free medium, no cells
How it was run: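 Human BSM EBV-lymphoblastoid cells (1.5 × 10^6/well) were incubated with peptide (6.25 or 25 μM; medium as control) in serum-free R0 medium at 37 °C. Cytospins (5 × 10^4 cells, 28g, 3 min) were air-dried, stored at −80 °C, and PFA-fixed. Staining: anti-LC3 1:20 overnight at 4 °C, then anti-mouse FITC 1:400. Peptide was detected by CuAAC (0.064 mM CuSO4, 0.038 mM ascorbate, 0.25 mM THPTA, AF647-azide 1:160, 100 mM Tris pH 8.0, 1 h, RT, dark). DAPI mounting; fluorescence microscopy.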

Substance: MOG35-55(Arg3) (MEVGWYRPPFSRVVHLYRNGK-NH2; not fully specified; UniProt Q16653 64-84, looked up, fragment) [Peptide 1]
Aggregation kinetics on seeding (ThT) [1]: no aggregation was observed
Aggregation at any pH or any concentration tested (ThT) ([2]; pH 3.0–7.0 at 200 μM, 1–200 μM at pH 5.0, 37 °C): did not show any aggregation

Substance: MOG31-55(Pg_Cit41&46) [Peptide 11]
Concentration giving increased level of apoptosis (Annexin V) [3]: > 1000 ng/mL
Intracellular aggregation in EBV-infected BLCs (within LC3 positive vesicles) (Human EBV-infected BLCs): small spheres
Aggregates in the absence of cells (CuAAC with Alexa647-azide) (Human EBV-infected BLCs): large aggregates

Substance: MOG31-55(Pg_Cit46&Cit52) [Peptide 12]
Concentration giving increased level of apoptosis (Annexin V) [3]: > 1000 ng/mL
Intracellular aggregation in EBV-infected BLCs (within LC3 positive vesicles) (Human EBV-infected BLCs): large agglomerates
Aggregates in the absence of cells (CuAAC with Alexa647-azide) (Human EBV-infected BLCs): large aggregates

Substance: MOG31-55(NArg3) (NATGMEVGWYRPPFSRVVHLYRNGK; UniProt Q16653 60-84, looked up, fragment) [Peptide 9]
Aggregation of elongated MOG31–55 peptides (ThT) ([2]; pH 5.0, 37 °C, 1–200 μM): Neither 9 nor 10 aggregated

Substance: MOG35-55(Cit41) [Peptide 2]
Concentration at which amyloid-like aggregation was observed (ThT) ([2]; 37 °C): > 4 µM

More lines, now with the values ahead:

Aggregation at pH 6 compared to pH 5 (ThT) ([2]; 200 μM, 37 °C): ~3 fold
Aggregation at pH 7 compared to pH 5 (ThT) ([2]; 200 μM, 37 °C): ~4 fold
Concentration at which amyloid-like aggregation was observed (ThT) ([2]; 37 °C): > 4 µM
Aggregation at a final concentration of 1 μM (ThT) ([2]; pH 5.0, 37 °C): but not at a final concentration of 1 μM
Substance: MOG35-55(Cit3) [Peptide 8]

Concentration at which amyloid-like aggregation was observed (ThT) ([2]; 37 °C): > 4 µM
Aggregation at a final concentration of 1 μM (ThT) ([2]; pH 5.0, 37 °C): but not at a final concentration of 1 μM
Substance: MOG35-55(Cit46) [Peptide 3]

Concentration at which amyloid-like aggregation was observed (ThT) ([2]; 37 °C): aggregation at all concentrations tested
Substance: MOG35-55(Cit41&Cit52) [Peptide 6]
